High-throughput results: PubChem, several laboratories
SENP1 inh: human SENP1 catalytic domain inhibitors, primary screen, biochemical, FRET, uHTS; Sentrin-specific protease 1 (Homo sapiens), Q9P0U3; recombinant SENP1 catalytic domain, CyPet-SUMO1-YPet FRET cleavage; inhibition, % at 10 µM; actives 0.21% (n = 360,000);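 active = inhibition at least 30% at 10 µM, raw YFP signal under a set limit, fluorescence ratio 0.5 to 1.5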
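System: Recombinant human SENP1 catalytic domain, His6-tagged | Incubation: Enzyme reaction for 50 min at room temperature, dark | Medium: Tris pH 8 with BME, BSA, NP40 and catalase | Also added: 25 nM SUMO1 FRET substrate | Compound: 10 µM single point, 0.5% DMSO | Measured by: FRET fluorescence in CFP and YFP emission channels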
DAGLB inh: DAGLB lipase inhibitors, primary screen, biochemical, fluorescence, HTS. HEK293T DAGLB membrane lysate, EnzChek fluorogenic substrate. inhibition, % at 5.17 µM. actives 0.059% (n = 340,000). Diacylglycerol lipase-beta (Homo sapiens), Q8NCG7. AID 504411, 2011; in the data active = inhibition above about 34%
Target sequence (Q8NCG7 whole entry, looked up): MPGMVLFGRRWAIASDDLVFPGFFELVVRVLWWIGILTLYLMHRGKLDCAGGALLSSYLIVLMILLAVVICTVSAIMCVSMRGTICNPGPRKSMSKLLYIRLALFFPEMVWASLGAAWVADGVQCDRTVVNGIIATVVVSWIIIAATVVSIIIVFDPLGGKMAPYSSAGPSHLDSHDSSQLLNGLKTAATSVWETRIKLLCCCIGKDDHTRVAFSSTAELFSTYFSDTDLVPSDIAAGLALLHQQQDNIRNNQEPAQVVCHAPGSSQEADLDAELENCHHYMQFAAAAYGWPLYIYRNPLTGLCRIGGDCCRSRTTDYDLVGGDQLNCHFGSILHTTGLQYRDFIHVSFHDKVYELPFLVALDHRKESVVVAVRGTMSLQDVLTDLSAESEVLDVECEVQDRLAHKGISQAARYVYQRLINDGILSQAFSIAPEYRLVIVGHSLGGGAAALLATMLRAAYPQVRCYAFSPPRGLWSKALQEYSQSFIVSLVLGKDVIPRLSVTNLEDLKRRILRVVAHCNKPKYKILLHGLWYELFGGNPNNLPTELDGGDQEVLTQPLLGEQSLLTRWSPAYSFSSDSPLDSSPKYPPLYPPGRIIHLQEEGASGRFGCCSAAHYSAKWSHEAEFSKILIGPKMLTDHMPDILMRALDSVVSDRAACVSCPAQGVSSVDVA
Myeloid diff MLP: induction of myeloid progenitor differentiation, primary screen, cell-based, flow cytometry, MLPCN library; ER-HoxA9 myeloid progenitors, lysozyme-GFP differentiation; calls only at 10 µM; actives 1% (n = 360,000); AID 624256, 2012;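 active = normalized GFP-positive differentiation at or above the plate's own cutoff, the solvent-only control mean plus 3 SD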;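 also: cells exposed to compound for four days before flow analysis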
MT1-MMP act inh: blockers of MT1-MMP proenzyme processing, primary screen, HT1080 RFP-PRO-GFP cells, GFP/RFP fluorescence; Matrix metalloproteinase-14 (Homo sapiens), P50281; GFP/RFP ratio fluorescence, overnight; percent of plate control window, DMSO zero; GFP/RFP ratio change, % at 20 µM; actives 0.061% (n = 360,000); AID 651647, 2012;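 active = GFP/RFP ratio change of at least 30% with cell ATP level not reduced by more than half and red fluorescence within 50% of control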
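system = RFP-PRO-GFP reporter HT1080 cells | dosing = 20 µM single dose, 1% DMSO | timing = overnight cell settling, then overnight compound exposure, 37 °C, 5% CO2 | read-out basis = GFP/RFP fluorescence ratio | controls = DMSO and RFP-L50D-GFP cell wells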
beta cell repl: inducers of MIN6 beta-cell proliferation, primary screen, ATP luminescence, uHTS. actives 0.29% (n = 330,000). proliferation, % at 10 µM. MIN6 cells proliferation, ATPlite luminescence, 48 h; cells starved in 0.2% serum; 100% = growth in 10% serum;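 active = compounds whose signal lies at least 3.5 SD above the mean of all wells on their plate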
CendR NRP1 mod: modulators of CendR peptide binding to NRP-1, primary screen, biochemical, fluorescence polarization, uHTS; actives 0.85% (n = 360,000); inhibition, % at 25 µM; AID 602438, 2012; FAM-RPARPAR peptide binding to NRP-1; Neuropilin-1 (Homo sapiens), O14786;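 active = inhibition or corrected inhibition above about 18%, plus a signal ratio from 0.5 to 1.5, limit read from the data, passing the limit was not always enough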
Of the large screens only hits and unclear results are named; the others gave an inactive call. Rows were chosen to be rich in hits. Some 2.4% of all compounds tested hit in one or more screens of this group.

CN(CCc1ccccn1)Cc1ccc(Cl)cc1Cl	Myeloid diff MLP active
C#CCOCCOCCOCCNc1nc(N2CCN(C(=O)[C@H]([C@@H](C)O)n3cc(CCCCN)nn3)CC2)nc(N2CCN(C(=O)[C@H](CCCCN)n3cc(CCCC)nn3)CC2)n1	Myeloid diff MLP active
COc1cc(NS(=O)(=O)c2ccc(C)c(C)c2)c(OC)cc1Cl	CendR NRP1 mod 27
Cn1nc(-c2ccc(Cl)cc2)c2cc(C(=O)N3CCN(C(=O)c4ccco4)CC3)sc21	Myeloid diff MLP active
COc1ccc2[nH]c3c(c(=O)c2c1)CCCC3	none (no result: DAGLB inh, beta cell repl)
Cc1ccc(-c2nc3ccccc3n2C(C)C(=O)NC(C)(C)C)cc1 (stereo unspecified)	none (no result: DAGLB inh, beta cell repl)
CCN(C[C@H]1N[C@@](Cc2ccccc2)(C(=O)OC)[C@H]2C(=O)N(Cc3ccccc3)C(=O)[C@@H]12)S(=O)(=O)c1ccc(OC)cc1	CendR NRP1 mod 26
COc1ccc(-c2sc3ccccc3c2-c2ccc(OCCN3CCCCC3)cc2)cc1	none
CC(=O)c1cccc(OCc2cc(C(=O)NC3CCN(Cc4ccccc4)CC3)no2)c1	CendR NRP1 mod 27.7
Cc1ccc(Cn2nnc3c(=O)[nH]c(C4CCCN(S(=O)(=O)c5ccc(F)cc5)C4)nc32)cc1 (stereo unspecified)	none
CCn1c(COc2cccc(C)c2C)nnc1SCC(=O)Nc1cc(C)on1	none (no result: DAGLB inh)
CCS(=O)(=O)N1N=C(c2ccc(NS(C)(=O)=O)cc2)CC1c1ccccc1 (stereo unspecified)	Myeloid diff MLP active
COC(=O)C1=NN(N=O)C2(CC(=O)N(c3cc(C)cc(C)c3)C2=O)C1 (stereo unspecified)	none
COc1ccc2c(c1)c(CC(=O)Nc1cc(C)ccc1C)c(C)n2C(=O)c1ccc(Cl)cc1	Myeloid diff MLP active
Cc1ccc[n+](Cc2ccc([N+](=O)[O-])cc2)c1	none
CC(=O)OCCN(Cc1ccccc1)Cc1ccc2c(c1)OCO2	none
O=S(=O)(Nc1ccc(Br)cc1)c1cccc(NS(=O)(=O)c2cccs2)c1	CendR NRP1 mod 21 (no result: beta cell repl)
C=CCN(CC=C)CC(=O)Nn1c(C)ccc1C	none (no result: beta cell repl)
COC(=O)C1CC2(C(=O)OC)CC(C(=O)OC)(CC(C(=O)OC)C2=O)C1=O (stereo unspecified)	CendR NRP1 mod 26.5 (no result: beta cell repl)
CC1=C(C(=O)N(C(C)C)C(C)C)CC(CC(=O)NCCCCc2ccccc2)C(=O)N1Cc1ccc(C(C)(C)C)cc1 (stereo unspecified)	Myeloid diff MLP active (no result: DAGLB inh, beta cell repl)
CN(C)C(CNC(=S)Nc1cccc(Cl)c1)c1cccnc1 (stereo unspecified)	none
O=C(O)CNS(=O)(=O)c1ccc2c(c1)CCCC2	none
Cc1nn(-c2ccccc2)c(C)c1C(=O)OCC(=O)N1c2ccccc2NC(=O)C1(C)C	CendR NRP1 mod 30.5
COc1ccc(C2CC(c3ccncc3)=NN2c2ccc(S(N)(=O)=O)cc2)cc1 (stereo unspecified)	Myeloid diff MLP active (no result: beta cell repl)
CC1N(C)c2cccc3cccc(c23)N1C	Myeloid diff MLP active
O=C(COC(=O)c1ccc(N2CCCC2=O)cc1)c1ccccc1	CendR NRP1 mod 28
Cc1ccc(S(=O)(=O)NCC(=O)N(c2ccccc2)C(C(=O)NCc2ccccc2)c2ccco2)cc1 (stereo unspecified)	CendR NRP1 mod 28.8
CCCn1ncc(OC)c(Cl)c1=O	CendR NRP1 mod 22
COc1ccccc1C1CCN(C(=O)c2ccco2)CC1	none
C#Cc1ccc([C@@H]2C=C(C(=O)N3CCOCC3)O[C@H](OCCCCO)C2)cc1	Myeloid diff MLP active
O=C(COC(=O)c1ccc([N+](=O)[O-])o1)Nc1cccc(S(=O)(=O)N2CCCCC2)c1	none
COCCCn1c(=N)c(C(N)=S)cc2c(=O)n3cccc(C)c3nc21	none
CN(CC(=O)Nc1ccccc1Cl)C(=O)Cn1cnc2ccc(Cl)cc2c1=O	none
COc1ccc(-c2ccc3c(c2)S(=O)(=O)c2cccc(C(=O)N4CCN(C5CCCCC5)CC4)c2C3=O)cc1OC	Myeloid diff MLP active
CC(C)[C@H]1C=C(C(=O)O)O[C@@H](OCCCCO)C1	CendR NRP1 mod 26
CC(=O)c1cccc(CN2CCCC(C(=O)Nc3ccc(-c4ccco4)cc3)C2)c1 (stereo unspecified)	none
COc1cccc(-c2nnn(CC(=O)O)n2)c1	none (no result: Myeloid diff MLP)
Cn1cccc1Cc1nnc(SCC(=O)Nc2ccccc2F)n1CCc1ccccc1	Myeloid diff MLP active
Cc1cc(C)nc(NS(=O)(=O)c2ccc(N=NN(C)C)cc2)n1	none
COc1ccc(C(c2sc3nc(C)nn3c2O)N2CCN(CCO)CC2)cc1OC (stereo unspecified)	Myeloid diff MLP active
O=[N+]([O-])c1ccc(N/N=C/c2cn(Cc3ccc(F)cc3)c3ccccc23)nc1	Myeloid diff MLP active (no result: beta cell repl)
Nc1nc2c(nc(SCc3ccccc3Br)n2[C@@H]2O[C@H](CO)[C@@H](O)[C@H]2O)c(=O)[nH]1	none
O=C(NCc1ccc(F)cc1)c1cc(C2CCCCN2C(=O)CCCc2ccccc2)on1 (stereo unspecified)	CendR NRP1 mod 49 (no result: DAGLB inh, beta cell repl)
COc1ccc(C(=O)NNS(=O)(=O)c2ccc(OC)cc2)cc1	none
CN1/C(=C/c2cc[n+](C)c3ccccc23)C=Cc2ccccc21	Myeloid diff MLP inconclusive, MT1-MMP act inh 64 (no result: beta cell repl)
Cc1ccc(NC(=O)C2=CC(c3ccc(C)cc3)=NS(=O)(=O)N2C)cc1	CendR NRP1 mod 21
O=C(NCc1ccccc1)c1cccc(S(=O)(=O)N2CCCCC2)c1	CendR NRP1 mod 30.8
CC(c1ccccc1)N(NC(=O)C(O)(c1ccccc1)c1ccccc1)C(=O)c1ccccc1 (stereo unspecified)	beta cell repl 0.0
c1ccc2c(c1)ccc1ccccc12	none
O=C1NC(Cc2ccc(O)cc2)c2nc3cc(Cl)ccc3c(=O)n2-c2cc3ccccc3cc21 (stereo unspecified)	none (no result: beta cell repl)
COc1ccc(CNC(=O)CN(Cc2ccc(Cl)cc2)S(=O)(=O)c2ccccc2)cc1	Myeloid diff MLP active
OCC[C@@H]1C[C@@H](O)[C@H](O)[C@]2(CCCCO2)O1	none
CCc1nc2ccccc2[nH]c1=O	none
COc1ccc(-c2ccc(CCC(=O)O)n2CC2CCCO2)cc1 (stereo unspecified)	none
CNc1ccccc1C(C)(C)c1cc(-c2cc(C)cc(C)c2)no1	none
OC(COc1ccccc1)CN1CCN(c2ccccc2)CC1 (stereo unspecified)	none (no result: beta cell repl)
Cc1ccc(S(=O)(=O)Nc2ccc(C(=O)N3CCOCC3)cc2)cc1	none
O=C(N/N=C/c1ccccc1C(=O)O)c1ccc(COc2cccc3cccnc23)cc1	Myeloid diff MLP active
